Laboratory results reported in ChEMBL document CHEMBL3621084, “Discovery of 2-Pyridinone Aminals: A Prodrug Strategy to Advance a Second Generation of HIV-1 Integrase Strand Transfer Inhibitors” (J Med Chem, 2015).
≈ marks a conversion by molar mass, not a printed value.

How the values were obtained:
[1] = Plasma clearance in dog; assay type: ADME, organism-based, Canis lupus familiaris
[2] = tested on: Human immunodeficiency virus 1; assay: Antiviral activity against HIV1 infected in human MT4 cells expressing GFP incubated for 48 to 72 hrs in presence of 50% normal human serum by multiple round viral replication kinetics assay; assay type: functional
[3] = Intrinsic clearance in human hepatocytes at 1 uM by LC-MS/MS method; assay type: ADME, cell-based, Hepatocyte; conditions: read-out: CLH
[4] = Plasma clearance in rat; assay type: ADME, organism-based
[5] = tested on: Human immunodeficiency virus 1; assay: Antiviral activity against HIV1 infected in human MT4 cells expressing GFP incubated for 48 to 72 hrs in absence of 50% normal human serum by multiple round viral replication kinetics assay; assay type: functional
[6] = tested on: Human immunodeficiency virus 1; assay: Resistance index, ratio of IC50 for antiviral activity against HIV1 expressing integrase Y143R mutant to IC50 for antiviral activity against HIV1 expressing wild type integrase; assay type: functional
Outline: (§1)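 Fold shift computed as the inflection point (IP) against mutant HIV-1 divided by the IP against wild-type virus. Both IPs come from a kinetic HIV replication (viral kinetics) potency assay run in 50% normal human serum (NHS).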

[7] = Oral bioavailability in dog; assay type: ADME, organism-based, Canis lupus familiaris; conditions: in vivo
[8] = tested on: Human immunodeficiency virus 1; assay: Resistance index, ratio of IC50 for antiviral activity against HIV1 expressing integrase Q148R mutant to IC50 for antiviral activity against HIV1 expressing wild type integrase; assay type: functional; outline: as §1
[9] = Oral bioavailability in rat; assay type: ADME, organism-based; conditions: in vivo
[10] = tested on: Human immunodeficiency virus 1; assay: Resistance index, ratio of IC50 for antiviral activity against HIV1 expressing integrase E92Q mutant to IC50 for antiviral activity against HIV1 expressing wild type integrase; assay type: functional; outline: as §1
[11] = Volume of distribution at steady state in Wistar-Hanover rat at 0.2 mg/kg, iv by LC-MS/MS method; assay type: ADME, organism-based; conditions: in vivo, read-out: Vdss
[12] = AUC (0 to infinity) in Wistar-Hanover rat at 2 mg/kg, po by LC-MS/MS method; assay type: ADME, organism-based; set-up: dose 2 mg/kg, route oral, time infinity; conditions: in vivo
[13] = Half life in Wistar-Hanover rat at 0.2 mg/kg, iv by LC-MS/MS method; conditions: in vivo
[14] = Oral bioavailability in Wistar-Hanover rat at 2 mg/kg by LC-MS/MS method; assay type: ADME, organism-based; conditions: in vivo
[15] = Plasma clearance in Wistar-Hanover rat at 0.2 mg/kg, iv by LC-MS/MS method; assay type: ADME, organism-based
[16] = Volume of distribution at steady state in beagle dog at 0.5 mg/kg, iv by LC-MS/MS method; assay type: ADME, organism-based, Canis lupus familiaris; conditions: in vivo, read-out: Vdss
Canis familiaris [17] = assay: (§2) Oral bioavailability in beagle dog at 2 mg/kg by LC-MS/MS method; assay type: ADME, organism-based, Canis lupus familiaris; conditions: in vivo
Canis familiaris [18] = assay: (§3) AUC (0 to infinity) in beagle dog at 2 mg/kg, po by LC-MS/MS method; assay type: ADME, organism-based, Canis lupus familiaris; set-up: dose 2 mg/kg, route oral, time infinity; conditions: in vivo
[19] = Half life in beagle dog at 0.5 mg/kg, iv by LC-MS/MS method; conditions: in vivo
[20] = Plasma clearance in beagle dog at 0.5 mg/kg, iv by LC-MS/MS method; assay type: ADME, organism-based, Canis lupus familiaris
[21] = Protein binding in human plasma at 2.5 uM incubated for 4 hrs by LC-MS/MS detection based equilibrium dialysis method; assay type: ADME, cell-free; conditions: read-out: PPB (converted)
Cytochrome P450 3A4 = Cytochrome P450 3A4 (Homo sapiens, UniProt P08684); assay: Time dependent inhibition of CYP3A4 (unknown origin); assay type: ADME
Canis familiaris [22] = assay: AUC (0 to infinity) in beagle dog assessed as (1R,2R,5S)-8'-(3-chloro-4-fluorobenzyl)-6'-hydroxy-2'-((S)-2-hydroxypropyl)-9',10'-dihydro-1'H-spiro[bicyclo[3.1.0]hexane-2,3'-imidazo[5,1-a][2,6]naphthyridine]-1',5',7'(2'H,8'H)-trione level at 2 mg/kg, po by LC-MS/MS method; assay type: ADME, organism-based, Canis lupus familiaris; set-up: dose 2 mg/kg, time infinity, route oral; conditions: in vivo
Outline: (§4)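 Oral rising-dose studies were run in beagle dogs with prodrugs, at doses normalized to account for the promoiety so that they give the actual parent dose administered. The read-out was plasma exposure (AUC) of the parent compound.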

[23] = Permeability in LLC-PK1 cells at 1 uM incubated for 3 hrs by LC-MS/MS method; assay type: ADME, cell-based, Sus scrofa; conditions: pig, read-out: permeability
[24] = Protein binding in beagle dog plasma at 2.5 uM incubated for 4 hrs by LC-MS/MS detection based equilibrium dialysis method; assay type: ADME, cell-free, Canis lupus familiaris; conditions: read-out: PPB (converted)
[25] = Solubility in SGF at pH 1.8 at room temperature incubated for 4 hrs; assay type: physicochemical
[26] = as §2; assay type: ADME, organism-based, Canis lupus familiaris; conditions: beagle, in vivo
[27] = Solubility in FaSSiF at pH 6.5 at room temperature incubated for 4 hrs; assay type: physicochemical
[28] = as §3; assay type: ADME, organism-based, Canis lupus familiaris; set-up: dose 2 mg/kg, route oral, time infinity; conditions: beagle, in vivo
[29] = Permeability in MDCK2 cells at 1 uM incubated for 3 hrs by LC-MS/MS method; assay type: ADME, cell-based, Canis lupus familiaris, MDCK-II; conditions: dog, MDCK; read-out: permeability
Canis familiaris [30] = assay: AUC (0 to infinity) in beagle dog assessed as c(1R,2S,5R)-8'-(3-chloro-4-fluorobenzyl)-6'-hydroxy-1-(hydroxymethyl)-2'-methyl-9',10'-dihydro-1'H-spiro[bicyclo[3.1.0]hexane-2,3'-imidazo[5,1-a][2,6]naphthyridine]-1',5',7'(2'H,8'H)-trione evel at 2 mg/kg, po by LC-MS/MS method; assay type: ADME, organism-based, Canis lupus familiaris; set-up: dose 2 mg/kg, route oral, time infinity; conditions: in vivo; outline: as §4
[31] = AUC (0 to infinity) in beagle dog at 1 mg/kg, po by LC-MS/MS method; assay type: ADME, organism-based, Canis lupus familiaris; set-up: dose 1 mg/kg, route oral, time infinity; conditions: in vivo
[32] = Oral bioavailability in beagle dog at 1 mg/kg by LC-MS/MS method; assay type: ADME, organism-based, Canis lupus familiaris; conditions: in vivo
[33] = Half life in beagle dog at 0.5 mg/kg, iv by LC-MS/MS method; conditions: in vivo; remark: listed apart in the source

Chain of Cytochrome P450 3A4 (P08684 whole entry): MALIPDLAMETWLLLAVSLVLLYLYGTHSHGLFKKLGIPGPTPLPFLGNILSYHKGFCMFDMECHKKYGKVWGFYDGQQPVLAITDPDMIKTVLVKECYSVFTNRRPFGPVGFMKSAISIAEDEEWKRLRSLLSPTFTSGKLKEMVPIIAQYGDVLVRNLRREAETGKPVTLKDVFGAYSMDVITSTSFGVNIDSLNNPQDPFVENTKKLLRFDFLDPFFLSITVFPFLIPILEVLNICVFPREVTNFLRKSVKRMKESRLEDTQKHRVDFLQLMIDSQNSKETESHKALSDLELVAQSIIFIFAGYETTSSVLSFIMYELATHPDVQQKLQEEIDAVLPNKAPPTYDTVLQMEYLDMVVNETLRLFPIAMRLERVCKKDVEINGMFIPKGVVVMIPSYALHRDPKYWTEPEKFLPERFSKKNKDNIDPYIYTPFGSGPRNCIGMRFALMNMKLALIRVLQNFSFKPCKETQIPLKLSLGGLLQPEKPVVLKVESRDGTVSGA

| SMILES | IP [2] [nM] | IP [5] [nM] | Ratio IC50 [6] | Ratio IC50 [8] | Ratio IC50 [10] | Vd [16] [L/kg] | half-life [19] [h] | clearance [20] [mL/min/kg] | fraction unbound at 4 h, 2.5 µM [21] | TDI (Cytochrome P450 3A4) | Papp at 3 h, 1 µM [23] [×10⁻⁶ cm/s] | fraction unbound at 4 h, 2.5 µM [24] | solubility at 4 h [25] [µg/mL] | solubility at 4 h [27] [µg/mL] | Papp at 3 h, 1 µM [29] [×10⁻⁶ cm/s] | further results |
| --- | --- | --- | --- | --- | --- | --- | --- | --- | --- | --- | --- | --- | --- | --- | --- | --- |
| CC(C)n1c(C(=O)N(C)C)c2c(c(O)c1=O)C(=O)N(Cc1ccc(F)c(Cl)c1)CC2 | 53 | 6 | 2 | 1 | 1 | – | – | – | – | – | – | – | – | – | – | clearance [1]: 2.2 mL/min/kg; CLint scaled at 1 µM [3]: < 20 mL/min/kg; clearance [4]: 2.3 mL/min/kg; bioavailability [7]: 44%; bioavailability [9]: 29% |
| Cc1nnc(C(=O)NC(C)(C)c2nc(C(=O)NCc3ccc(F)cc3)c(O)c(=O)n2C)o1 | 53 | 9 | – | – | – | – | – | – | – | – | – | – | – | – | – | – |
| O=C1N[C@]2(CC[C@H]3C[C@H]32)n2c1c1c(c(O)c2=O)C(=O)N(Cc2ccc(F)c(Cl)c2)CC1 | 600 | 2.5 | 1 | 5 | 3 | 0.19 | 16 | – | – | – | – | – | – | – | – | Vd [11]: 0.12 L/kg; AUC(0-inf) [12]: 189 µM·h; half-life [13]: 14 h; bioavailability [14]: 29%; clearance [15]: 0.12 mL/min/kg; F (Canis familiaris [17]): 27%; AUC (Canis familiaris [18]): 47 µM·h |
| C[C@H](O)CN1C(=O)c2c3c(c(O)c(=O)n2[C@@]12CC[C@H]1C[C@H]12)C(=O)N(Cc1ccc(F)c(Cl)c1)CC3 | 67 | 2 | 1 | 1.5 | 1.5 | 0.6 | 5.9 | 3 | 0.025 | Not Active | 14.8 | 0.012 | 30 (≈ 59.8 µM) | 58 (≈ 116 µM) | 22.9 | AUC (Canis familiaris [22]): 11 µM·h; bioavailability [26]: 42%; AUC(0-inf) [28]: 10.5 µM·h |
| CN1C(=O)c2c3c(c(O)c(=O)n2[C@]12CC[C@@H]1C[C@@]12CO)C(=O)N(Cc1ccc(F)c(Cl)c1)CC3 | 32 | 3 | 1 | 1 | 1 | 0.4 | – | 1.9 | 0.02 | Not Active | 6.7 | 0.014 | 17 (≈ 34.8 µM) | 30 (≈ 61.5 µM) | 8.4 | AUC (Canis familiaris [30]): 8 µM·h; AUC(0-inf) [31]: 4.9 µM·h; bioavailability [32]: 26%; half-life [33]: 5 h |
